From the M2OR odorant receptor database

Columns and labels:
Conditions in all cases: stereoisomer not certain
[1] = target: OR10A2 (Homo sapiens) (UniProt Q9H208)
Procedure, shortened: (§1)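 Each receptor–molecule pair is labelled responsive or non-responsive (inactive) according to whether the original authors judged the measured signal statistically different from baseline. The data were taken from the main text and supplementary material of published papers and checked for typos and inconsistencies. Assay methods differed by source, with transient luciferase assays in mammalian cell lines being common.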

[2] = target: OR10A4 (Homo sapiens) (UniProt Q9H209)
Chain of OR10A4 (Homo sapiens) (Q9H209 whole entry): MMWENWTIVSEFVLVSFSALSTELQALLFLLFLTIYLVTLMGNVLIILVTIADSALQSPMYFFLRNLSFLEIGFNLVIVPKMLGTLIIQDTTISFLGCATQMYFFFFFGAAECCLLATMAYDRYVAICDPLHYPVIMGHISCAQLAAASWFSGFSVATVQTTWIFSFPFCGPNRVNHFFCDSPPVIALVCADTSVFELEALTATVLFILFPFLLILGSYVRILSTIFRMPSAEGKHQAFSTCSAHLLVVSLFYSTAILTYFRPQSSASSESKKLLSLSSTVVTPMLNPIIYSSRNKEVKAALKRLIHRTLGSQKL
Procedure, shortened: as §1

[3] = target: OR10A5 (Homo sapiens) (UniProt Q9H207)
Chain of OR10A5 (Homo sapiens) (Q9H207 whole entry): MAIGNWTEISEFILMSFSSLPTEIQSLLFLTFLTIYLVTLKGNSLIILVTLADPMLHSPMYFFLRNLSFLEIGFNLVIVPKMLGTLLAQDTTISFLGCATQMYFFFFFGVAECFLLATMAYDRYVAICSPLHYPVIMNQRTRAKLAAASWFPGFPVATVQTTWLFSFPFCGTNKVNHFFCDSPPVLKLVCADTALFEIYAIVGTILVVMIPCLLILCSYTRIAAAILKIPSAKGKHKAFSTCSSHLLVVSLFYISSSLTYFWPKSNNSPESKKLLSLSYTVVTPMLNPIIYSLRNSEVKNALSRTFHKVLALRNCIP
Procedure, shortened: as §1

[4] = target: OR10A6 (Homo sapiens) (UniProt Q8NH74)
Chain of OR10A6 (Homo sapiens) (Q8NH74 whole entry): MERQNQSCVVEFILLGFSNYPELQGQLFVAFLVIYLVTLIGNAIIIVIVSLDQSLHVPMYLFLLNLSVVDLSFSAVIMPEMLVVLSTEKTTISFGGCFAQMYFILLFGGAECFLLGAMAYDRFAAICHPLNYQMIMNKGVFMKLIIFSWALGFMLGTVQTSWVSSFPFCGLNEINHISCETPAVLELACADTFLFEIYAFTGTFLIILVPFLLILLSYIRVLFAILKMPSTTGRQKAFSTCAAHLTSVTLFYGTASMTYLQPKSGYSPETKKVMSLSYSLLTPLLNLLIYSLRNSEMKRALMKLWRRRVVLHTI
Procedure, shortened: as §1

[5] = target: OR10A7 (Homo sapiens) (UniProt Q8NGE5)
Chain of OR10A7 (Homo sapiens) (Q8NGE5 whole entry): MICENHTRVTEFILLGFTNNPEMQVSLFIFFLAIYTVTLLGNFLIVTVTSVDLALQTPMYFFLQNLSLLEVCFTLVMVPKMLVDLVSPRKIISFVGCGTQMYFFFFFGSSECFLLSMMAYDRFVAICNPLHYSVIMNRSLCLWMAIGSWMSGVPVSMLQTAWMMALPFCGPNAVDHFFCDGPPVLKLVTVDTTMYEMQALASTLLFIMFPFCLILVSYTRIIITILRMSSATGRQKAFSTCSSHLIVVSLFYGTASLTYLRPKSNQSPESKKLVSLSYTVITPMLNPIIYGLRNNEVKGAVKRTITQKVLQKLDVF
Procedure, shortened: as §1

[6] = target: OR10AC1 (Homo sapiens) (UniProt Q8NH08)
Chain of OR10AC1 (Homo sapiens) (Q8NH08 whole entry): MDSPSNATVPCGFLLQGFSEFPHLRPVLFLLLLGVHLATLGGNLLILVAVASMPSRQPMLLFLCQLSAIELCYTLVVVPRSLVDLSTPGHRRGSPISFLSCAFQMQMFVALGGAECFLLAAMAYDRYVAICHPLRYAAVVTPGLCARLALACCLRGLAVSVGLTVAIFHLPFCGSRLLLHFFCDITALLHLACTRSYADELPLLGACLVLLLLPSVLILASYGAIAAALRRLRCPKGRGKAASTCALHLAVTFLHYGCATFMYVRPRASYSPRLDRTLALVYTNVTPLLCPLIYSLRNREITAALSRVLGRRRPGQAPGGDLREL
Procedure, shortened: as §1

[7] = target: OR10AD1 (Homo sapiens) (UniProt Q8NGE0)
Chain of OR10AD1 (Homo sapiens) (Q8NGE0 whole entry): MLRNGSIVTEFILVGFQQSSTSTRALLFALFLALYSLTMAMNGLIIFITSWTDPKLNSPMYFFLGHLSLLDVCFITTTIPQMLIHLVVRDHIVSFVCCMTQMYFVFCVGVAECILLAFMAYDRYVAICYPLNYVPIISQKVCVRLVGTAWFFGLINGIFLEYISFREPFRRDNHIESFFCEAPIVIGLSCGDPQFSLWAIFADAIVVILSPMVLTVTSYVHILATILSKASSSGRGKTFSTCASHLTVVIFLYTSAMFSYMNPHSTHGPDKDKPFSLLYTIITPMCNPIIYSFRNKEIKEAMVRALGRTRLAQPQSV
Procedure, shortened: as §1

[8] = target: OR10AG1 (Homo sapiens) (UniProt Q8NH19)
Chain of OR10AG1 (Homo sapiens) (Q8NH19 whole entry): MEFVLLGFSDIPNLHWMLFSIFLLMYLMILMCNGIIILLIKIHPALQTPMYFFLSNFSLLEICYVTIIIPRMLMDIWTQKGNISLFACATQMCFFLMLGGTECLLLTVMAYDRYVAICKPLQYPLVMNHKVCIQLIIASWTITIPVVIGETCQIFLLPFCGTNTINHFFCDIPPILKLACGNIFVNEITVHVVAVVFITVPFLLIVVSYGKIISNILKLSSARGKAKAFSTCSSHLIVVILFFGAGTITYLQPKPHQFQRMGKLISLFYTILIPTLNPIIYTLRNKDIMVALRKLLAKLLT
Procedure, shortened: as §1

[9] = target: OR10C1 (Homo sapiens) (UniProt Q96KK4)
Chain of OR10C1 (Homo sapiens) (Q96KK4 whole entry): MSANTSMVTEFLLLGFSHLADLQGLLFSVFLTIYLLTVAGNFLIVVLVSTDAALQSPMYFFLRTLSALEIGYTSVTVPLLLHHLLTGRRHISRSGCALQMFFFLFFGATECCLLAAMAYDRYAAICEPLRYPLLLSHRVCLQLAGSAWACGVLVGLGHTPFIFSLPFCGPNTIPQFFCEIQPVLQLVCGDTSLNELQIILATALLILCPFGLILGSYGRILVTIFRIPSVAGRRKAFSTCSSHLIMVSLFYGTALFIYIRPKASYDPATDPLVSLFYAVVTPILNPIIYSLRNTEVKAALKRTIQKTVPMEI
Procedure, shortened: as §1

[10] = target: OR10A3 (Homo sapiens) (UniProt P58181)
Chain of OR10A3 (Homo sapiens) (P58181 whole entry): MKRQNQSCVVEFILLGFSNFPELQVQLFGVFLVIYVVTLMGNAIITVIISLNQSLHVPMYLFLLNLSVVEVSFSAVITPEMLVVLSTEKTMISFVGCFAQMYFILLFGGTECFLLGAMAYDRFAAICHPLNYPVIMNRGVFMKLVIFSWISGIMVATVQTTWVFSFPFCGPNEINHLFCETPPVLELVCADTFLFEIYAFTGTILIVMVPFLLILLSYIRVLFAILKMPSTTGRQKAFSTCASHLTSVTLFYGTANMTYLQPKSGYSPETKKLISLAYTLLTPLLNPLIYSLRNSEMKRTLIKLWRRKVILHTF
Procedure, shortened: as §1

Measured: odorant receptor agonist call;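 further: active if original authors judged signal statistically different from baseline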

Chain of OR10A2 (Homo sapiens) (Q9H208 whole entry): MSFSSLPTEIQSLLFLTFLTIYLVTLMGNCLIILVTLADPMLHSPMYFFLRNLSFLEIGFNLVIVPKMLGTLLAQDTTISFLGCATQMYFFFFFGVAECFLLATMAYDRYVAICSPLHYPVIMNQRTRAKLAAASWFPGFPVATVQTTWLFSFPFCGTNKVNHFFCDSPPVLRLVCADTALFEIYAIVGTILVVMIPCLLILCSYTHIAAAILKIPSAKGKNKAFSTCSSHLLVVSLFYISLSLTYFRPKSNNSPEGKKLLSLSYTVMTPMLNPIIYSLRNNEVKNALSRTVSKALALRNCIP

Cc1c([N+](=O)[O-])c(C)c([N+](=O)[O-])c(C(C)(C)C)c1[N+](=O)[O-]
not listed: [10]
inactive: all other assays above

C=CCOC(=O)Cc1ccccc1
not listed: [6]
inactive: all other assays above
